The list is not random: actives were taken first. Their share in the collection is about 3.2%.
NR2E3 ag-1: NR2E3 agonists in two-hybrid cells, primary screen, cell-based, luminescence, CHO-S, Gal4-NCOR/VP16-NR2E3 | luciferase | inhibition of corepressor binding, % at 3.98 µM | 360,000 compounds, 0.35% hits;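 active means inhibition above the mean of all tested compounds plus 3 SD, cut at about 70% in these data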;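 further: 0% = DMSO with NR2E3 transfected cells and 100% = cells lacking NR2E3 construct; higher means lower luciferase signal from less NR2E3 corepressor binding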
GASC-1 inh: inhibitors of GASC-1 histone demethylase, primary screen, biochemical, fluorescence, DELFIA europium. Lysine-specific demethylase 4C (Homo sapiens), Q9H3R0. GST-JMJD2C(1-420) H3K9me3 demethylation. inhibition, % at 2.35 µM. 330,000 compounds, 0.069% hits;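 active means more than half of a compound's replicate wells show inhibition beyond 50%, single wells judged on their own value; inconclusive means some, but no more than half, of replicates pass 50% inhibition; inactive means no replicate passes 50% inhibition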;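 further: signal counts dimethyl H3K9 product captured on neutravidin plate; 0% = median of DMSO wells and 100% = 0.3 times that DMSO median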
Target sequence (Q9H3R0 1-420 limits assumed): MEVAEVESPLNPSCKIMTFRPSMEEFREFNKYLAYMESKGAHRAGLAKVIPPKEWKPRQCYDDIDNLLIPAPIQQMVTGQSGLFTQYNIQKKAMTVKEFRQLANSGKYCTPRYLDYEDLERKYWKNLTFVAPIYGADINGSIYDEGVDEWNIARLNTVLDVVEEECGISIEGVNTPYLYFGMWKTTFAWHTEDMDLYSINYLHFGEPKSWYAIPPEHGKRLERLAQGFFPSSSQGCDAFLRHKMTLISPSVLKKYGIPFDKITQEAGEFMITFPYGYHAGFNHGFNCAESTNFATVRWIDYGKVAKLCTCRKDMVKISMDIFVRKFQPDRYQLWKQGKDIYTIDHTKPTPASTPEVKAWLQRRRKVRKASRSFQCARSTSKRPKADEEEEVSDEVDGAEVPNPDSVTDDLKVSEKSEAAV
DAX1 inh-1: DAX1 (NR0B1) inhibitors on StAR promoter, primary screen, cell-based, luminescence, SF-1 (NR5A1), full-length DAX-1 | HEK293T StAR-luciferase reporter, SF-1/DAX-1 repression relief | inhibition, % at 6.8 µM | 370,000 compounds, 1.1% hits;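 active means inhibition above the mean over all tested compounds plus 3 SD, cut at about 3.6% in these data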;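 further: 0% = DAX-1 cells with DMSO and 100% = cells lacking DAX-1 with DMSO; higher inhibition means more luminescence from relief of DAX-1 repression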
DAX1 inh-2: DAX1 (NR0B1) inhibitors, primary screen, cell-based, HEK293, Gal4-DAX1, luciferase luminescence. HEK293 Gal4-DAX1 luciferase reporter. inhibition, % at 6.75 µM. 340,000 compounds, 0.99% hits;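 active means inhibition above the mean over all tested compounds plus 3 SD, cut at about 4.2% in these data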;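 further: 0% = DAX1-transfected cells with DMSO and 100% = empty-vector control cells with DMSO; inhibition shows as a rise in luminescence from relieved DAX1 repression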
SMARCA2 activ: SMARCA2 (BRM) function activators, primary screen, cell-based, luminescence, high throughput. activation, % at 9.1 µM. MG213 cells, MMTV-luciferase reporter, dexamethasone, overnight. 370,000 compounds, 1% hits; in the data active means activation above about 7.8%;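 further: 0% = vehicle wells and 100% = reference activator wells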
NR2E3 ag-2: inhibitors of NR2E3-RetCOR corepressor binding, primary screen, NR2E3 agonist project, biochemical, TR-FRET, GST-NR2E3, biotin-RetCOR; 1536-well; inhibition of corepressor binding, % at 4.78 µM; 320,000 compounds, 0.12% hits;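 active means percent inhibition above the cutoff of mean plus 3 SD of all tested compounds, set per screening campaign, cut at about 20% in these data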;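 further: 0% = DMSO wells and 100% = biotin wells as full block of FRET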
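System: GST-NR2E3 and biotin-RetCOR proteins; probe or stimulus: 7 nM biotin-RetCOR; doses: compound at 4.8 µM, single dose; schedule: Compound–protein incubation for 5 h at 4 °C; detection: time-resolved FRET; read-out: percent inhibition; controls: biotin wells as high control, 0.6% DMSO wells as low control; format: 1536-well plates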
* hit, by the source's call; ? = inconclusive; . = not tested or not shown.

SMILES	NR2E3 ag-1	GASC-1 inh	DAX1 inh-1	DAX1 inh-2	SMARCA2 activ	NR2E3 ag-2
Cc1cccc(CNC(=O)NC2CCCCN(Cc3cccc(Cl)c3)C2=O)c1 (stereo not drawn)	.	.	-2	.	-5	.
Nc1ccccc1NC(=O)NC(=O)c1ccccc1	-67	-1	2	4.6*	6	-2
Cc1cccc(Cn2cc(CN3CC(N4CCN(CCOC(=O)c5cc6ccccc6o5)CC4)CS3(=O)=O)nn2)c1 (stereo not drawn)	.	.	0	.	-1	.
O=C(CCS(=O)(=O)Cc1ccccc1)Nc1ncc([N+](=O)[O-])s1	-22	6	4.0*	0	0	0
COc1ccc(NC(=O)C2C3C=CC(C3)C2C(=O)NCc2ccco2)c(OC)c1 (stereo not drawn)	14	.	0	5.9*	1	-3
Nc1c(C(=O)O)ccc2c1C(=O)c1ccccc1C2=O	0	29	0	0	4	-6
COc1ccc(-c2nc3ccccn3c2CN2CCN(c3ccccc3F)CC2)cc1	-66	-2	1	4.4*	0	-1
O=C(CCCC(=O)c1ccc(F)cc1)c1ccc(F)cc1	-97	-4	2	4.8*	2	7
COC(=O)[C@]12C[C@H](CC(=O)NCc3ccccc3)C(=O)N(Cc3ccc4c(c3)OCO4)C1=C[C@H](C(C)C)O[C@@H]2C1CC1	.	.	0	.	-3	.
CC1=C(C(=O)O)CC(S(=O)(=O)O)C1(C)C (stereo not drawn)	13	.	3.7*	2	-5	.
Cc1ccc(Cn2cc(CN3[C@H](c4ccccc4)COc4cc(Br)ccc4S3(=O)=O)nn2)cc1	.	.	-1	.	-3	.
CNc1cnc(-c2ccc(F)c(F)c2F)cn1	-97	.	3.8*	.	5	.
NC(=O)C1=CN([C@@H]2O[C@H](COP(=O)(O)OP(=O)(O)OC[C@H]3O[C@@H](n4cnc5c(N)ncnc54)[C@H](O)[C@@H]3O)[C@@H](O)[C@H]2O)C=CC1	.	.	0	.	-3	.
CSc1nnc(CCCCCNC(=O)OC(C)(C)C)o1	12	-3	0	-1	0	2
COC(=O)[C@]12C[C@H](CC(=O)N3CCC(c4ccccc4)CC3)C(=O)N(Cc3ccco3)C1=C[C@H](C(C)(C)C)O[C@@H]2C	.	.	-1	.	-2	.
COc1ccc(-c2cnc3c(c2)CCC3(C#N)C#N)cc1	29	9	0	7.3*	-1	1
Cc1ccc(-c2nc3ccsc3c(=O)[nH]2)cc1	-52	9	3.7*	2	1	3
O=C(CSc1nnc(-c2cccs2)n1-c1cccc(Cl)c1)c1cccc2c1OCCO2	-12	-3	0	6.1*	0	-2
Cc1cc(NC(=O)C(C)SCC(=O)Nc2nnc(CC(C)C)s2)no1 (stereo not drawn)	-1	25	3.6*	1	-3	-3
Cc1[nH]n(-c2ccccc2)c(=O)c1C=NC1CCCCCC1	-22	-2	1	5.5*	0	3
O=C(Nc1ccc2c(c1)CCC2)c1cccc(F)c1	-131	-5	4.4*	1	6	3
O=S1(=O)c2ccc(N3CC[C@H](O)C3)cc2O[C@@H]2CCN1C2	.	.	1	.	-1	.
COC(=O)[C@]12C[C@H](CC(=O)N3CCC(c4ccccc4)CC3)C(=O)N(CCc3ccc(OC)c(OC)c3)C1=C[C@H](C1CCCC1)O[C@@H]2C	.	.	-1	.	-1	.
CCOCCCNc1nc2ccccc2[nH]1	-16	1	0	1	-2	0
C=CCN=C1NC(c2ccc(F)cc2)C(C(=O)OC)=C(C)N1Cc1ccccc1C(F)(F)F (stereo not drawn)	.	.	0	.	-1	.
SMILES	NR2E3 ag-1	GASC-1 inh	DAX1 inh-1	DAX1 inh-2	SMARCA2 activ	NR2E3 ag-2
COC(=O)C1CN(C2CCCC2)CCS(=O)(=O)N1Cc1cn(Cc2ccc(OC)cc2)nn1 (stereo not drawn)	.	.	0	.	-2	.
O=c1c(Cl)c(Nc2cccc(Cl)c2)cnn1-c1nc2ccccc2s1	-54	-7	3	3	-2	10
CCOC(=O)[C@]12CCCCC/C=C\1N(CCc1ccc(Cl)cc1)C(=O)[C@H]2CC(=O)N1CCC(c2ccccc2)CC1	.	.	0	.	-2	.
CNc1nc(Cl)nc2c1ncn2-c1ccccc1	-12	.	-1	4.6*	0	.
Cc1cc(C)c(NC(=O)C2CCCN2CCC(C)C)c(C)c1 (stereo not drawn)	-13	-2	0	4.8*	-3	-1
O=[N+]([O-])c1ccc2nc(-c3ccccc3)[nH]c2c1	-112	10	4.0*	2	2	5
COc1ccc(OCC(=O)NCC(c2cccs2)N2CCOCC2)cc1 (stereo not drawn)	-8	4	2	-1	-3	0
COC(=O)[C@]12C[C@H](CC(=O)NCc3ccccc3)C(=O)N(Cc3ccco3)C1=C[C@H](C(C)C)O[C@@H]2C1CC1	.	.	-1	.	-5	.
C=CCNc1ncnc2c1cnn2-c1cccc(C)c1	-70	-1	6.3*	2	3	1
Clc1cccc(Cl)c1Cn1ccc(C2CC2)n1	-135	0	3	2	7.9*	-1
CC(=O)Nc1ccc(NC(=O)CSc2nnc(-c3cccs3)o2)cc1	.	.	-4	.	-6	.
O=S1(=O)CC(N2CCCC2)CN1C1CCCCC1 (stereo not drawn)	9	.	4.3*	.	0	.
Clc1ccc(-n2nnnc2CN2CCOCC2)cc1	-6	-3	-1	6.0*	-6	-1
